ChEMBL document CHEMBL3351863, “Optimization of 2-phenyl-pyrimidine-4-carboxamides towards potent, orally bioavailable and selective P2Y(12) antagonists for inhibition of platelet aggregation” (Bioorg Med Chem Lett, 2014)

Test system: Liver microsome
Assay: Metabolic stability assay in human liver microsomes assessed as parent drug disappearance at 1 uM after 20 mins by HPLC and mass spectrometry method
Format: ADME
Details: not given; call rule not given here
With CCCCOC(=O)N1CCN(C(=O)[C@H](CCC(=O)O)NC(=O)c2cc([C@H]3C[C@@H]3COC)nc(-c3ccccc3)n2)CC1 (racemic) the Stability was “Stable”. For CCOC(=O)N1CCN(C(=O)[C@H](CCC(=O)O)NC(=O)c2cc(NC(C)C)nc(-c3ccccc3)n2)CC1, the Stability was “Stable”. With CCOC(=O)N1CCN(C(=O)[C@H](CCC(=O)O)NC(=O)c2cc(-n3cc(C)cn3)nc(-c3ccccc3)n2)CC1 the Stability was “Stable”. For CCOC(=O)N1CCN(C(=O)[C@H](CCC(=O)O)NC(=O)c2cc(-c3ccc(OC)cc3)nc(-c3ccccc3)n2)CC1, the Stability was “Stable”.

Target: T1, Cytochrome P450 3A4 (Homo sapiens, UniProt P08684)
T1 sequence (P08684 whole entry): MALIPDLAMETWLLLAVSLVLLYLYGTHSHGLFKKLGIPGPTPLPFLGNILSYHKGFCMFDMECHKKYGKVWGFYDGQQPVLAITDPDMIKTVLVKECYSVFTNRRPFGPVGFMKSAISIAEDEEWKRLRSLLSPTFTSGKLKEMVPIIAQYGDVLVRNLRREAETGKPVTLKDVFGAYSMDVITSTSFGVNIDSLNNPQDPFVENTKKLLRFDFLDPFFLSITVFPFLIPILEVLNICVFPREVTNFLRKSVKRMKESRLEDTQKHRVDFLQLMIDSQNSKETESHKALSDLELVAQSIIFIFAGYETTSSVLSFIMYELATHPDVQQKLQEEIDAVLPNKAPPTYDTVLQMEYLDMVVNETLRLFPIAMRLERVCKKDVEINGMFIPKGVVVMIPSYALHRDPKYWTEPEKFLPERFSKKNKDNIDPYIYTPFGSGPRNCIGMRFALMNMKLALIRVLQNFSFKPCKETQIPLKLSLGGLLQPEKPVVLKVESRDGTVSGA
Assay: Inhibition of CYP3A4 in human liver microsomes assessed as reduction in testosterone 6beta-hydroxylation
Format: ADME
Details: not given
With CCCCOC(=O)N1CCN(C(=O)[C@H](CCC(=O)O)NC(=O)c2cc([C@H]3C[C@@H]3COC)nc(-c3ccccc3)n2)CC1 (racemic) the “inhibition (INH)” value was “Not Active”. For CCOC(=O)N1CCN(C(=O)[C@H](CCC(=O)O)NC(=O)c2cc(NC(C)C)nc(-c3ccccc3)n2)CC1, the “inhibition (INH)” value was “Not Active”. With CCOC(=O)N1CCN(C(=O)[C@H](CCC(=O)O)NC(=O)c2cc(-n3cc(C)cn3)nc(-c3ccccc3)n2)CC1 the “inhibition (INH)” value was “Not Active”. For CCOC(=O)N1CCN(C(=O)[C@H](CCC(=O)O)NC(=O)c2cc(-c3ccc(OC)cc3)nc(-c3ccccc3)n2)CC1, the “inhibition (INH)” value was “Not Active”.

Target: T1, Cytochrome P450 3A4
Assay: Inhibition of CYP3A4 in human liver microsomes assessed as reduction in midazolam 1'-hydroxylation
Format: ADME
Details: not given
In the case of CCCCOC(=O)N1CCN(C(=O)[C@H](CCC(=O)O)NC(=O)c2cc([C@H]3C[C@@H]3COC)nc(-c3ccccc3)n2)CC1 (racemic), the “inhibition (INH)” value is reported as “Not Active”. For CCOC(=O)N1CCN(C(=O)[C@H](CCC(=O)O)NC(=O)c2cc(NC(C)C)nc(-c3ccccc3)n2)CC1, the “inhibition (INH)” value was “Not Active”. With CCOC(=O)N1CCN(C(=O)[C@H](CCC(=O)O)NC(=O)c2cc(-n3cc(C)cn3)nc(-c3ccccc3)n2)CC1 the “inhibition (INH)” value was “Not Active”. In the case of CCOC(=O)N1CCN(C(=O)[C@H](CCC(=O)O)NC(=O)c2cc(-c3ccc(OC)cc3)nc(-c3ccccc3)n2)CC1, the “inhibition (INH)” value is reported as “Not Active”.

Test system: Platelet
Assay: Inhibition of ADP-induced platelet aggregation in human platelet rich plasma assessed as remaining activity at 500 nM by in-vitro light transmission aggregometry assay
Format: functional
Details: not given
Summary of the method: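 Light transmission aggregometry in human platelet-rich plasma; compound incubated, aggregation triggered with 3 µM ADP; remaining activity (RA) recorded at a single compound level (1000, 500 or 100 nM).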
CCOC(=O)N1CCN(C(=O)[C@H](CCC(=O)O)NC(=O)c2cc(-n3cc(C)cn3)nc(-c3ccccc3)n2)CC1 gave an Activity of 30%. Work on CCOC(=O)N1CCN(C(=O)[C@H](CCC(=O)O)NC(=O)c2cc(-c3ccc(OC)cc3)nc(-c3ccccc3)n2)CC1 yielded an Activity of 30%.

Target: P2Y purinoceptor 12 (Homo sapiens, UniProt Q9H244)
Sequence (Q9H244 whole entry): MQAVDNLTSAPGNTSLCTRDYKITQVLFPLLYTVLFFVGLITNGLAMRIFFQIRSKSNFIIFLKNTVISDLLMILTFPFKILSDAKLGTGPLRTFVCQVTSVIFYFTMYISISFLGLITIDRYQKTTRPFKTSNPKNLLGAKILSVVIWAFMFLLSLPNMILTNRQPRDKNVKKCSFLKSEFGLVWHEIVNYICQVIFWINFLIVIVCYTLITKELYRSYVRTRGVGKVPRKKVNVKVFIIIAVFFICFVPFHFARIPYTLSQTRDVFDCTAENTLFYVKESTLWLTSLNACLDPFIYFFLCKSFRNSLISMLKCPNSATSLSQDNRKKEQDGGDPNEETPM
Assay: Displacement of [3H]-2-methyl-thio-adenosine 5'-diphosphate from human recombinant P2Y12 expressed in CHO cell membranes by scintillation counting method
Details: not given
Summary of the method: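 CHO cells expressing recombinant P2Y₁₂ receptors, incubated with tritium-labeled 2-methyl-thio-adenosine 5'-diphosphate plus test compound; IC₅₀ from displacement curves, each point in triplicate; reference compound run with every compound set, and set re-analyzed if its IC₅₀ fell outside pre-set 95% confidence interval.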
Compound CCCCOC(=O)N1CCN(C(=O)[C@H](CCC(=O)O)NC(=O)c2cc([C@H]3C[C@@H]3COC)nc(-c3ccccc3)n2)CC1 (racemic) has an IC50 of 3 nM. With CCOC(=O)N1CCN(C(=O)[C@H](CCC(=O)O)NC(=O)c2cc(NC(C)C)nc(-c3ccccc3)n2)CC1 the IC50 was 95.5 nM. With CCOC(=O)N1CCN(C(=O)[C@H](CCC(=O)O)NC(=O)c2cc(-n3cc(C)cn3)nc(-c3ccccc3)n2)CC1 the IC50 was 27 nM. Compound CCOC(=O)N1CCN(C(=O)[C@H](CCC(=O)O)NC(=O)c2cc(-c3ccc(OC)cc3)nc(-c3ccccc3)n2)CC1 has an IC50 of 31 nM.

Target: Cytochrome P450 2C9 (Homo sapiens, UniProt P11712)
Sequence (P11712 whole entry): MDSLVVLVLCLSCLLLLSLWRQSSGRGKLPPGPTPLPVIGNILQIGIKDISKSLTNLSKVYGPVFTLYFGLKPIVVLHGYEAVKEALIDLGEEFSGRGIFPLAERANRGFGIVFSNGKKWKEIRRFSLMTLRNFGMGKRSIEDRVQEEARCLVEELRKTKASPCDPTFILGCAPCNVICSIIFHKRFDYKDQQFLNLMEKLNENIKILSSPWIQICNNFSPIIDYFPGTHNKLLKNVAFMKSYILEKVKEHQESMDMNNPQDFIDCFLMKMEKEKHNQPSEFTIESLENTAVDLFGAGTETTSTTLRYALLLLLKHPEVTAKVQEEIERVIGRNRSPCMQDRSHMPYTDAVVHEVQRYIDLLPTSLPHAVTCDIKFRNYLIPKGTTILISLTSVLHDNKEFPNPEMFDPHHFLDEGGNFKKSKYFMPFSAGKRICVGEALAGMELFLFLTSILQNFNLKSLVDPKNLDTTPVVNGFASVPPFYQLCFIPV
Assay: Inhibition of CYP2C9 in human liver microsomes assessed as reduction in diclofenac 4'-hydroxylation
Format: ADME
Details: not given
In the case of CCCCOC(=O)N1CCN(C(=O)[C@H](CCC(=O)O)NC(=O)c2cc([C@H]3C[C@@H]3COC)nc(-c3ccccc3)n2)CC1 (racemic), the “inhibition (INH)” value is reported as “Not Active”. With CCOC(=O)N1CCN(C(=O)[C@H](CCC(=O)O)NC(=O)c2cc(NC(C)C)nc(-c3ccccc3)n2)CC1 the “inhibition (INH)” value was “Not Active”. With CCOC(=O)N1CCN(C(=O)[C@H](CCC(=O)O)NC(=O)c2cc(-n3cc(C)cn3)nc(-c3ccccc3)n2)CC1 the “inhibition (INH)” value was “Not Active”. In the case of CCOC(=O)N1CCN(C(=O)[C@H](CCC(=O)O)NC(=O)c2cc(-c3ccc(OC)cc3)nc(-c3ccccc3)n2)CC1, the “inhibition (INH)” value is reported as “Not Active”.

Test system: not listed separately
Assay: Solubility in neutral pH
Format: physicochemical
Details: not given
With CCCCOC(=O)N1CCN(C(=O)[C@H](CCC(=O)O)NC(=O)c2cc([C@H]3C[C@@H]3COC)nc(-c3ccccc3)n2)CC1 (racemic) the solubility was “soluble”. In the case of CCOC(=O)N1CCN(C(=O)[C@H](CCC(=O)O)NC(=O)c2cc(NC(C)C)nc(-c3ccccc3)n2)CC1, the solubility is reported as “soluble”. For CCOC(=O)N1CCN(C(=O)[C@H](CCC(=O)O)NC(=O)c2cc(-n3cc(C)cn3)nc(-c3ccccc3)n2)CC1, the solubility was “soluble”. In the case of CCOC(=O)N1CCN(C(=O)[C@H](CCC(=O)O)NC(=O)c2cc(-c3ccc(OC)cc3)nc(-c3ccccc3)n2)CC1, the solubility is reported as “soluble”.

Test system: Platelet
Assay: Inhibition of ADP-induced platelet aggregation in human platelet rich plasma by in-vitro light transmission aggregometry assay
Format: functional
Details: Homo sapiens, Platelet, Plasma
Summary of the method: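 Human platelet-rich plasma incubated with compound, aggregation induced by 3 µM ADP and read by light transmission aggregometry; IC₅₀ derived from concentration–response curve.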
CCCCOC(=O)N1CCN(C(=O)[C@H](CCC(=O)O)NC(=O)c2cc([C@H]3C[C@@H]3COC)nc(-c3ccccc3)n2)CC1 (racemic) showed an IC50 of 21 nM. Work on CCOC(=O)N1CCN(C(=O)[C@H](CCC(=O)O)NC(=O)c2cc(NC(C)C)nc(-c3ccccc3)n2)CC1 yielded an IC50 of 724 nM. For CCOC(=O)N1CCN(C(=O)[C@H](CCC(=O)O)NC(=O)c2cc(-n3cc(C)cn3)nc(-c3ccccc3)n2)CC1, the IC50 was 318 nM. For CCOC(=O)N1CCN(C(=O)[C@H](CCC(=O)O)NC(=O)c2cc(-c3ccc(OC)cc3)nc(-c3ccccc3)n2)CC1, the IC50 was 523 nM.

Target: Voltage-gated inwardly rectifying potassium channel KCNH2 (Homo sapiens, UniProt Q12809)
Sequence (Q12809 whole entry): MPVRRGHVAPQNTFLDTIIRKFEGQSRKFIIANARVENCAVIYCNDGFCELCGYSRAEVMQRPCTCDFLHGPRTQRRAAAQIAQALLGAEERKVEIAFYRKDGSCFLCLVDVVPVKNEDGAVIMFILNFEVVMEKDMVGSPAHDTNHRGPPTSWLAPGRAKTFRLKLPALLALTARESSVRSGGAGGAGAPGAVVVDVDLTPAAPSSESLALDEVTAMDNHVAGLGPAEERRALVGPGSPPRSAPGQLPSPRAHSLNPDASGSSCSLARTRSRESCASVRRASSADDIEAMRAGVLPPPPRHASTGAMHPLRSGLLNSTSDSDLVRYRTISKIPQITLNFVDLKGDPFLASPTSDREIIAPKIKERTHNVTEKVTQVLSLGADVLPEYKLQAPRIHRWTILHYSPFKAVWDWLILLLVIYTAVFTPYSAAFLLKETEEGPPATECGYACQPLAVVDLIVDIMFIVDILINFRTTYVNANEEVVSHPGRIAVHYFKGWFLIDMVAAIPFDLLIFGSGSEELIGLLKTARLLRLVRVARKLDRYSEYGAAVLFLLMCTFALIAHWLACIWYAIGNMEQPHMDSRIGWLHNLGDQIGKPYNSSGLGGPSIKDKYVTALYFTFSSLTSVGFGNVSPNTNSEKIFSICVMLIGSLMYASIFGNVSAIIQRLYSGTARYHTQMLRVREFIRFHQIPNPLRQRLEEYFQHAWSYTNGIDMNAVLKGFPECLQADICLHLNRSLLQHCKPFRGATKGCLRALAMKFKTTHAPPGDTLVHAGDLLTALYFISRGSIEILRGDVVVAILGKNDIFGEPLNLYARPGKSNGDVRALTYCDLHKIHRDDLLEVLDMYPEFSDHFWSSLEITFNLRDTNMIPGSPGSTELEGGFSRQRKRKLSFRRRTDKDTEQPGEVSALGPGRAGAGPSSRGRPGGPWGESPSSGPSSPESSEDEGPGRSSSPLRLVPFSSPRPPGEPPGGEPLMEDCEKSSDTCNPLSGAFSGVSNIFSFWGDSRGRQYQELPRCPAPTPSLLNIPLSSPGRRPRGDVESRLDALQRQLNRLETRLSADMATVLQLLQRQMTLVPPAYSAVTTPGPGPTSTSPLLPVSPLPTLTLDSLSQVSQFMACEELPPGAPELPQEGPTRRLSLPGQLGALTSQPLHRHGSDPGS
Assay: Inhibition of human ERG expressed in HEK cells by patch-clamp assay
Format: cell-based
Details: hek293
In the case of CCCCOC(=O)N1CCN(C(=O)[C@H](CCC(=O)O)NC(=O)c2cc([C@H]3C[C@@H]3COC)nc(-c3ccccc3)n2)CC1 (racemic), the “inhibition (INH)” value is reported as “Not Active”. For CCOC(=O)N1CCN(C(=O)[C@H](CCC(=O)O)NC(=O)c2cc(NC(C)C)nc(-c3ccccc3)n2)CC1, the “inhibition (INH)” value was “Not Active”. With CCOC(=O)N1CCN(C(=O)[C@H](CCC(=O)O)NC(=O)c2cc(-n3cc(C)cn3)nc(-c3ccccc3)n2)CC1 the “inhibition (INH)” value was “Not Active”. For CCOC(=O)N1CCN(C(=O)[C@H](CCC(=O)O)NC(=O)c2cc(-c3ccc(OC)cc3)nc(-c3ccccc3)n2)CC1, the “inhibition (INH)” value was “Not Active”.

Test system: not listed separately
Assay: Solubility in basic pH
Format: physicochemical
Details: not given
For CCCCOC(=O)N1CCN(C(=O)[C@H](CCC(=O)O)NC(=O)c2cc([C@H]3C[C@@H]3COC)nc(-c3ccccc3)n2)CC1 (racemic), the solubility was “soluble”. For CCOC(=O)N1CCN(C(=O)[C@H](CCC(=O)O)NC(=O)c2cc(NC(C)C)nc(-c3ccccc3)n2)CC1, the solubility was “soluble”. In the case of CCOC(=O)N1CCN(C(=O)[C@H](CCC(=O)O)NC(=O)c2cc(-n3cc(C)cn3)nc(-c3ccccc3)n2)CC1, the solubility is reported as “soluble”. With CCOC(=O)N1CCN(C(=O)[C@H](CCC(=O)O)NC(=O)c2cc(-c3ccc(OC)cc3)nc(-c3ccccc3)n2)CC1 the solubility was “soluble”.

Target: Cytochrome P450 2D6 (Homo sapiens, UniProt P10635)
Sequence (P10635 whole entry): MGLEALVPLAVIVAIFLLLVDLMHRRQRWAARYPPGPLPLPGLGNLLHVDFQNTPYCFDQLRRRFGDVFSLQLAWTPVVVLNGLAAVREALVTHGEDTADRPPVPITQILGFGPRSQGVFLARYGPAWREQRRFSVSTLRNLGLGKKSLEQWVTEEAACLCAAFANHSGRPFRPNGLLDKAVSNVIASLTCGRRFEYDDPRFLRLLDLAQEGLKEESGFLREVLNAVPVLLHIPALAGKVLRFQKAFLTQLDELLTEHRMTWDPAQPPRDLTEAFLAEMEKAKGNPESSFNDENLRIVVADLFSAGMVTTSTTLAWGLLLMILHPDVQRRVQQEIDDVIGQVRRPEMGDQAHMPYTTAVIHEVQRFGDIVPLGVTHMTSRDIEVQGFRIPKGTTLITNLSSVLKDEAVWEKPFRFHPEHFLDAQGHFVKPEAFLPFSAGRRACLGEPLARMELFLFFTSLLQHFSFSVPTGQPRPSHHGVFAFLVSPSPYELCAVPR
Assay: Inhibition of CYP2D6 in human liver microsomes assessed as reduction in dextromethorphan-O demethylation
Format: ADME
Details: not given
For CCCCOC(=O)N1CCN(C(=O)[C@H](CCC(=O)O)NC(=O)c2cc([C@H]3C[C@@H]3COC)nc(-c3ccccc3)n2)CC1 (racemic), the “inhibition (INH)” value was “Not Active”. For CCOC(=O)N1CCN(C(=O)[C@H](CCC(=O)O)NC(=O)c2cc(NC(C)C)nc(-c3ccccc3)n2)CC1, the “inhibition (INH)” value was “Not Active”. In the case of CCOC(=O)N1CCN(C(=O)[C@H](CCC(=O)O)NC(=O)c2cc(-n3cc(C)cn3)nc(-c3ccccc3)n2)CC1, the “inhibition (INH)” value is reported as “Not Active”. In the case of CCOC(=O)N1CCN(C(=O)[C@H](CCC(=O)O)NC(=O)c2cc(-c3ccc(OC)cc3)nc(-c3ccccc3)n2)CC1, the “inhibition (INH)” value is reported as “Not Active”.

Test system: Liver microsome
Assay: Metabolic stability assay in rat liver microsomes assessed as parent drug disappearance at 1 uM after 20 mins by HPLC and mass spectrometry method
Format: ADME
Details: not given
For CCCCOC(=O)N1CCN(C(=O)[C@H](CCC(=O)O)NC(=O)c2cc([C@H]3C[C@@H]3COC)nc(-c3ccccc3)n2)CC1 (racemic), the Stability was “Stable”. For CCOC(=O)N1CCN(C(=O)[C@H](CCC(=O)O)NC(=O)c2cc(NC(C)C)nc(-c3ccccc3)n2)CC1, the Stability was “Stable”. With CCOC(=O)N1CCN(C(=O)[C@H](CCC(=O)O)NC(=O)c2cc(-n3cc(C)cn3)nc(-c3ccccc3)n2)CC1 the Stability was “Stable”. With CCOC(=O)N1CCN(C(=O)[C@H](CCC(=O)O)NC(=O)c2cc(-c3ccc(OC)cc3)nc(-c3ccccc3)n2)CC1 the Stability was “Stable”.

Test system: not listed separately
Assay: Potency shift, ratio of IC50 for inhibition of ADP-induced platelet aggregation in human platelet rich plasma to IC50 for displacement of [3H]-2-methyl-thio-adenosine 5'-diphosphate from human recombinant P2Y12 expressed in CHO cell membranes
Details: not given
In the case of CCCCOC(=O)N1CCN(C(=O)[C@H](CCC(=O)O)NC(=O)c2cc([C@H]3C[C@@H]3COC)nc(-c3ccccc3)n2)CC1 (racemic), the “Ratio IC50” value is reported as 7. In the case of CCOC(=O)N1CCN(C(=O)[C@H](CCC(=O)O)NC(=O)c2cc(NC(C)C)nc(-c3ccccc3)n2)CC1, the “Ratio IC50” value is reported as 7.6. For CCOC(=O)N1CCN(C(=O)[C@H](CCC(=O)O)NC(=O)c2cc(-n3cc(C)cn3)nc(-c3ccccc3)n2)CC1, the “Ratio IC50” value was 12. With CCOC(=O)N1CCN(C(=O)[C@H](CCC(=O)O)NC(=O)c2cc(-c3ccc(OC)cc3)nc(-c3ccccc3)n2)CC1 the “Ratio IC50” value was 17.
